Assays:
[1] = Clearance in Wistar rat hepatocytes at 1 uM incubated up to 90 mins by LC-MS/MS analysis; assay type: ADME, cell-based, Hepatocyte; details: for CLhep predicted at 1 µM: Wistar
Summary of the method: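 Fresh male Wistar rat hepatocytes, 1 × 10⁶ viable cells/mL, in Williams' medium E at 37 °C, pH 7.4, with 1 μM substrate and <1% acetonitrile. Samples at 2–90 min quenched in acetonitrile and analysed by LC-MS/MS.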

[2] = target: T1, Nuclear receptor subfamily 1 group I member 2 (Homo sapiens, UniProt O75469); test: Activation of human PXR expressed in human HepG2 cells; assay type: ADME, cell-based
T1 sequence (O75469 whole entry): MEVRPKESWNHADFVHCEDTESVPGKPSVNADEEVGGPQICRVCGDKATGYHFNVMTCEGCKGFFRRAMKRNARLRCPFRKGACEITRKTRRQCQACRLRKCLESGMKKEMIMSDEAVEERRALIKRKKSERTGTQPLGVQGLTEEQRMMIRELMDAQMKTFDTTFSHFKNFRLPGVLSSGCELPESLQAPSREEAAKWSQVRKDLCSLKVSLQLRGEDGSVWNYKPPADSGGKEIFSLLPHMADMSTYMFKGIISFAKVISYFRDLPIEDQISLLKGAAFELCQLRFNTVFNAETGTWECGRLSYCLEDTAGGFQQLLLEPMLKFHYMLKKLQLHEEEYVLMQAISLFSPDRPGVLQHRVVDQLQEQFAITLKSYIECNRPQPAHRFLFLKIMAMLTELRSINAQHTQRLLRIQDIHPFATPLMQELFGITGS
Summary of the method: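 HepG2 cells transiently co-transfected with human PXR and a luciferase reporter under the human CYP3A4 promoter, 48 h before readout. 24 h after seeding, 1:3 serial dilutions (2 nM to 50 μM, 0.5% DMSO) added. Luminescence normalized to rifampicin (100%) and DMSO (0%). MEC is the lowest concentration raising signal above 4-fold SD of DMSO background.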

[3] = Permeability from apical to basolateral side in human Caco2 cells incubated for 2 hrs by LC-MS/MS analysis; assay type: ADME, cell-based; details: Caco-2
Summary of the method: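 Caco-2 cells grown 15 d on 0.4 μm inserts, TEER ≥600 Ω. Compound (DMSO stock diluted 100-fold) in HBSS pH 7.4 with 10 mM HEPES and 20 mM glucose, added apically or basolaterally. Incubated 2 h at 37 °C and analysed by LC-MS/MS. Papp = (Vr/P0)·(1/S)·(P2/t); mean and SD.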

[4] = MRT in Wistar Hannover rat at 0.3 to 0.5 mg/kg, iv by LC-MS/MS analysis; assay type: ADME, organism-based; details: in vivo, dose 0.3-0.5 mg/kg, time <=24 hrs
Summary of the method: (§1)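 Male Wistar Hannover rats, catheterized under isoflurane; one day later iv injection into lateral tail vein at 0.3 to 0.5 mg/kg in plasma containing 2% DMSO. Blood sampled via catheter from 0.033 to 24 h. Plasma precipitated with acetonitrile, analysed by LC-MS/MS (10 mM ammonium acetate pH 3.0/acetonitrile gradient). PK parameters calculated from plasma concentrations.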

[5] = AUC/dose in Wistar Hannover rat at 0.3 to 0.5 mg/kg, iv by LC-MS/MS analysis; assay type: ADME, organism-based; details: in vivo, dose 0.3-0.5 mg/kg, time <=24 hrs; summary of the method: as §1
[6] = Blood clearance in Wistar Hannover rat at 0.3 to 0.5 mg/kg, iv by LC-MS/MS analysis; assay type: ADME, organism-based; details: whole blood, dose 0.3-0.5 mg/kg, time <=24 hrs; summary of the method: as §1
[7] = Ratio of drug level in blood to plasma in Wistar Hannover rat at 0.3 to 0.5 mg/kg, iv by LC-MS/MS analysis; assay type: ADME, organism-based; details: blood and plasma, dose 0.3-0.5 mg/kg, time <=24 hrs
[8] = Volume of distribution at steady state in Wistar Hannover rat at 0.3 to 0.5 mg/kg, iv by LC-MS/MS analysis; assay type: ADME, organism-based; details: in vivo, dose 0.3-0.5 mg/kg, time <=24 hrs, read-out: Vdss; summary of the method: as §1
[9] = Half life in Wistar Hannover rat at 0.3 to 0.5 mg/kg, iv by LC-MS/MS analysis; assay type: ADME, organism-based; details: in vivo, dose 0.3-0.5 mg/kg, time <=24 hrs; summary of the method: as §1
[10] = target: T1, Nuclear receptor subfamily 1 group I member 2; test: Activation of human PXR human hepatocytes assessed as induction of CYP3A4 mRNA expression incubated for 48 hrs by qPCR analysis; assay type: ADME, tissue-based, Hepatocyte
Summary of the method: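 Human hepatocytes in collagen sandwich, cultured 1 d, then treated with eight 1:3 serial concentrations for 2 consecutive days with daily media change. mRNA isolated on magnetic beads, reverse transcribed, and quantified by TaqMan qRT-PCR against actin/tubulin. Fold induction over vehicle by ΔΔCt; NOEL reported.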

[11] = Oral bioavailability in Wistar Hannover rat at 1 mg/kg by LC-MS/MS analysis; assay type: ADME, organism-based; details: in vivo, time <=24 hrs
Summary of the method: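 Catheterized male Wistar Hannover rats dosed by gavage at 1 mg/kg in 10% ethanol/40% PEG/50% water. Blood taken via catheter at 0.083 to 24 h. Plasma precipitated with acetonitrile and analysed by LC-MS/MS. Bioavailability derived against iv dosing at 0.3 to 0.5 mg/kg.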

Structure (SMILES)	CLhep predicted at 1 µM [1] [mL/min/kg]	MEC [2] [µM]	Papp A→B at 2 h [3] [×10⁻⁶ cm/s]	also measured
COc1cc(C(=O)N2CC(C)OCC2C2CC(O)C2)cc2nc(N[C@H](CF)c3cccc(Cl)c3)oc12 (stereo partly drawn)	56.7	3	–	–
COc1cc(C(=O)N2CC(C)(CCO)OC[C@H]2C)cn2nc(NCc3cccc(Cl)c3)nc12 (stereo partly drawn)	46.7	15	8.1	MRT [4]: 0.36 h; AUC/dose [5]: 0.16 kg·h/L; clearance [6]: 76.7 mL/min/kg; blood plasma ratio [7]: 1.35; Vd [8]: 2.2 L/kg; half-life [9]: 0.32 h; NOAEL [10]: > 10000 ng/mL
COc1cc(C(=O)N2CC(C)OCC2CCO)cn2nc(NCc3cccc(Cl)c3)nc12 (stereo not drawn)	31.7	11	–	–
COc1cc(C(=O)N2CC(C)OCC2CCO)cc2nc(NCc3cc(Cl)ccn3)oc12 (stereo not drawn)	20	17	11.1	MRT [4]: 0.51 h; AUC/dose [5]: 0.39 kg·h/L; clearance [6]: 40 mL/min/kg; blood plasma ratio [7]: 1.08; Vd [8]: 1.3 L/kg; half-life [9]: 0.5 h; NOAEL [10]: > 10000 ng/mL
COc1cc(C(=O)N2CC(C)C(O)CC2CCO)cc2nc(NCc3cccc(Cl)c3)oc12 (racemic)	4.5	0.81	0.94	–
CC[C@@H]1CO[C@@](C)(CCO)CN1C(=O)c1cc(OC)c2oc(N[C@H](C)c3cccc(Cl)c3)nc2c1	65	0.26	6.8	MRT [4]: 1.2 h; AUC/dose [5]: 0.32 kg·h/L; clearance [6]: 65 mL/min/kg; blood plasma ratio [7]: 1.07; Vd [8]: 3.7 L/kg; half-life [9]: 1 h; NOAEL [10]: 1111 ng/mL
COc1cc(C(=O)N2CC[C@H](O)[C@@H](C)C2)cc2nc(NCc3cccc(Cl)c3)oc12	36.7	–	–	–
COc1cc(C(=O)N2CC(C)CCC2CCO)cc2nc(NCc3cccc(Cl)c3)oc12 (racemic)	63.3	0.32	19.1	–
CCCN(CC1CCOC1)C(=O)c1cc(OC)c2oc(NCc3cccc(Cl)c3)nc2c1 (racemic)	65	–	24.6	–
COc1cc(C(=O)N2CC(C)(CCO)OC[C@H]2C)cc2nc(N[C@H](CF)c3cccc(Cl)c3)oc12 (stereo partly drawn)	56.7	0.39	–	MRT [4]: 1.1 h; AUC/dose [5]: 0.33 kg·h/L; clearance [6]: 53.3 mL/min/kg; blood plasma ratio [7]: 0.94; Vd [8]: 3.3 L/kg; half-life [9]: 1.1 h
COc1cc(C(=O)N2CC(C)OCC2C2CC(O)C2)cn2nc(NCc3cccc(Cl)c3)nc12 (stereo not drawn)	50	13	7.2	–
COc1cc(C(=O)N2CC(C)C(O)CC2C2CC2)cc2nc(NCc3cccc(Cl)c3)oc12 (racemic)	63.3	0.26	13.8	–
CCC1CC(O)C(C)CN1C(=O)c1cc(OC)c2oc(NCc3cccc(Cl)c3)nc2c1 (racemic)	61.7	–	–	–
COc1cc(C(=O)N2CC(C)OCC2C2CC(O)C2)cc2nc(NCc3cc(Cl)ccn3)oc12 (stereo not drawn)	45	8.2	–	–
CCCCCCOC(=O)NC(=N)c1ccc(NCc2nc3cc(C(=O)N(CCC(=O)OCC)c4ccccn4)ccc3n2C)cc1 [DABIGATRAN ETEXILATE]	–	–	–	MRT [4]: 1.6 h; AUC/dose [5]: 3 kg·h/L; clearance [6]: 9.83 mL/min/kg; Vd [8]: 0.54 L/kg; half-life [9]: 1.2 h; bioavailability [11]: 1.9%
COc1cc(C(=O)N2CCOC(C)(CCO)C2)cc2nc(N[C@H](C)c3cccc(Cl)c3)oc12 (stereo partly drawn)	43.3	0.58	–	MRT [4]: 1.8 h; AUC/dose [5]: 0.33 kg·h/L; clearance [6]: 48.3 mL/min/kg; blood plasma ratio [7]: 1.07; Vd [8]: 5.6 L/kg; half-life [9]: 2.7 h; bioavailability [11]: 38%
COc1cc(C(=O)N2CCC(O)C(C)C2)cc2nc(NCc3cccc(Cl)c3)oc12 (racemic)	45	1.4	8.4	–
COc1cc(C(=O)N2CCC(O)C(C)C2)cc2nc(NCc3cc(Cl)ccc3O)oc12 (racemic)	–	8.3	–	–

Structure (SMILES)	CLhep predicted at 1 µM [1] [mL/min/kg]	MEC [2] [µM]	Papp A→B at 2 h [3] [×10⁻⁶ cm/s]	also measured
COc1cc(C(=O)N2C[C@@H](C)OC[C@H]2CCO)cc2nc(N[C@H](C)c3cccc(Cl)c3)oc12	38.3	1.4	–	–
COc1cc(C(=O)N2CCCC2(C)C)cc2nc(NCc3cccc(Cl)c3)oc12	58.3	–	–	–
COc1cc(C(=O)N2CC(C)(CCO)OC[C@H]2C)cc2nc(NCc3cc(Cl)ccn3)oc12 (stereo partly drawn)	41.7	8	–	MRT [4]: 0.46 h; AUC/dose [5]: 0.23 kg·h/L; clearance [6]: 66.7 mL/min/kg; blood plasma ratio [7]: 1.08; Vd [8]: 2 L/kg; half-life [9]: 0.44 h; NOAEL [10]: > 10000 ng/mL
COc1cc(C(=O)N2CCC(O)CC2)cc2nc(NCc3cccc(Cl)c3)oc12	21.7	3.1	7.1	–
COc1cc(C(=O)N2CCC(O)C(C)C2)cc2nc(NCc3cc(Cl)ccn3)oc12 (racemic)	14.3	3.6	4.1	–
COc1cc(C(=O)N2C[C@H](C)OC[C@@H]2CCO)cc2nc(N[C@H](C)c3cccc(Cl)c3)oc12	45	2.8	10.1	–
COc1cc(C(=O)N2CC[C@@H](O)C(C)(C)C2)cc2nc(NCc3cccc(Cl)c3)oc12 (racemic)	51.7	6.3	–	–
O=C(NCc1cccc(Cl)c1)c1ccc2cn(CCN3CCOC3=O)nc2c1	–	–	6.2	clearance [6]: 23.3 mL/min/kg
COc1cc(C(=O)N2CCC(O)C(C)C2)cc2nc(NCc3cncc(Cl)c3)oc12 (racemic)	40	–	0.93	–
COc1cc(C(=O)N2CCC(O)C(C)C2)cc2nc(NC3(c4cccc(Cl)c4)CC3)oc12 (racemic)	46.7	–	–	–
COc1cc(C(=O)N2CC(C)OCC2CO)cc2nc(N[C@H](C)c3cccc(Cl)c3)oc12 (stereo partly drawn)	15.5	0.29	–	MRT [4]: 1.3 h; AUC/dose [5]: 0.47 kg·h/L; clearance [6]: 40 mL/min/kg; blood plasma ratio [7]: 0.88; Vd [8]: 2.7 L/kg; half-life [9]: 1.1 h
COc1cc(C(=O)N2CC(C)C(O)CC2C)cc2nc(NCc3cccc(Cl)c3)oc12 (stereo not drawn)	56.7	2.6	12.7	–
COc1cc(C(=O)N2CCOCC2(C)C)cc2nc(NCc3cccc(Cl)c3)oc12	–	1.3	–	–
COc1cc(C(=O)N2CCC(O)C(C)C2)cn2nc(NCc3cccc(Cl)c3)nc12 (racemic)	35	20	7.1	–
COc1cc(C(=O)N2CC(C)(CCO)OC[C@H]2C)cc2nc(N[C@H](C)c3cccc(Cl)c3)oc12 (stereo partly drawn)	58.3	0.29	–	–
COc1cc(C(=O)N2CC(C)OCC2C2CC(O)C2)cc2nc(N[C@H](C)c3cccc(Cl)c3)oc12 (stereo partly drawn)	56.7	3.4	–	–
COc1cc(C(=O)N2CC(C)CCC2CCO)cc2nc(NCc3cccc(Cl)c3)oc12 (stereo in doubt; 37b)	–	0.03	–	CLH ([1]; 1.5 h, 1 µM): 56.7 mL/min/kg
